Measurements taken from ChEMBL document CHEMBL1148554, “Hydroxylated analogues of the orally active broad spectrum antifungal, Sch 51048 (1), and the discovery of posaconazole [Sch 56592; 2 or (S,S)-5]” (2006).
In brackets after ≈: the same amount, converted by molar mass.

Assays:
[1] = system: Candida albicans; assay: Antifungal activity against Candida albicans; type: functional
Outline: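 Geometric mean MIC across 26–30 C. albicans strains.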

[2] = system: Aspergillus; assay: Antifungal activity against Aspergillus species; type: functional
Outline: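 Geometric mean MIC across 37 Aspergillus strains: 17 A. fumigatus, 11 A. flavus, 5 A. niger and 4 A. terreus.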

Structure (SMILES) | MIC [1] | MIC [2]
C[C@H](O)[C@@H](C)n1ncn(-c2ccc(N3CCN(c4ccc(OC[C@@H]5CO[C@@](Cn6cncn6)(c6ccc(F)cc6F)C5)cc4)CC3)cc2)c1=O | 0.03 µg/mL (≈ 0.0437 µM) | 0.08 µg/mL (≈ 0.116 µM)
CC[C@H]([C@H](C)O)n1ncn(-c2ccc(N3CCN(c4ccc(OC[C@@H]5CO[C@@](Cn6cncn6)(c6ccc(F)cc6F)C5)cc4)CC3)cc2)c1=O | 0.022 µg/mL (≈ 0.0314 µM) | < 0.09 µg/mL
C[C@H](O)[C@H](C)n1ncn(-c2ccc(N3CCN(c4ccc(OC[C@@H]5CO[C@@](Cn6cncn6)(c6ccc(F)cc6F)C5)cc4)CC3)cc2)c1=O | 0.02 µg/mL (≈ 0.0291 µM) | 0.06 µg/mL (≈ 0.0874 µM)
CC[C@@H]([C@H](C)O)n1ncn(-c2ccc(N3CCN(c4ccc(OC[C@@H]5CO[C@@](Cn6cncn6)(c6ccc(F)cc6F)C5)cc4)CC3)cc2)c1=O [POSACONAZOLE] | 0.018 µg/mL (≈ 0.0257 µM) | < 0.048 µg/mL
C[C@@H](O)[C@H](C)n1ncn(-c2ccc(N3CCN(c4ccc(OC[C@@H]5CO[C@@](Cn6cncn6)(c6ccc(F)cc6F)C5)cc4)CC3)cc2)c1=O | < 0.007 µg/mL | < 0.05 µg/mL
CC[C@@H]([C@@H](C)O)n1ncn(-c2ccc(N3CCN(c4ccc(OC[C@@H]5CO[C@@](Cn6cncn6)(c6ccc(F)cc6F)C5)cc4)CC3)cc2)c1=O (mixture of isomers) | 0.019 µg/mL | < 0.086 µg/mL
C[C@H]([C@@H](C)O)n1ncn(-c2ccc(N3CCN(c4ccc(OC[C@@H]5CO[C@@](Cn6cncn6)(c6ccc(F)cc6F)C5)cc4)CC3)cc2)c1=O | < 0.006 µg/mL | 0.09 µg/mL (≈ 0.131 µM)
CC[C@H]([C@@H](C)O)n1ncn(-c2ccc(N3CCN(c4ccc(OC[C@@H]5CO[C@@](Cn6cncn6)(c6ccc(F)cc6F)C5)cc4)CC3)cc2)c1=O | 0.014 µg/mL (≈ 0.02 µM) | < 0.077 µg/mL
